According to publication PMC3733499 (Thrombosis and haemostasis, 2013):
Where a SMILES comes first, the peptide text is derived from it.

What was measured:
[1] = tested on: mAb S4; test: Binding of mAb S4 to immobilized peptides; details: peptide coated at 20 μM, mAb S4 26 nM, anti-mouse IgG detection
In short: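 Wells coated with peptide and blocked with I-Block; mAb S4 at 26 nM incubated in the wells. Bound antibody detected with anti-mouse IgG, then biotinylated secondary antibody, streptavidin-alkaline phosphatase and phosphatase substrate. Wash solution was HBS with 0.1% porcine skin gelatin and 2 mM CaCl2. Signal from noncoated blocked wells subtracted from coated wells.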

[2] = biological target: T1, prothrombinase (FXa/FVa/PL) (Homo sapiens, UniProt P00742+P12259); test: Purified component prothrombinase assay with FVa and PL; type: biochemical; details: for FVa-dependent inhibition of prothrombinase activity: peptide preincubated 10 min with FVa/FXa/PL
T1 sequence (P00742 41-179 partner limits assumed, one chain of several): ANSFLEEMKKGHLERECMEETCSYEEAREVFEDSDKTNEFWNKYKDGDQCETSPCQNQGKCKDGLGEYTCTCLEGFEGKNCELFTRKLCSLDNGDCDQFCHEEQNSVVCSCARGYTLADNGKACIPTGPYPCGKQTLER
T1 sequence (P00742 235-488 partner limits assumed, one chain of several): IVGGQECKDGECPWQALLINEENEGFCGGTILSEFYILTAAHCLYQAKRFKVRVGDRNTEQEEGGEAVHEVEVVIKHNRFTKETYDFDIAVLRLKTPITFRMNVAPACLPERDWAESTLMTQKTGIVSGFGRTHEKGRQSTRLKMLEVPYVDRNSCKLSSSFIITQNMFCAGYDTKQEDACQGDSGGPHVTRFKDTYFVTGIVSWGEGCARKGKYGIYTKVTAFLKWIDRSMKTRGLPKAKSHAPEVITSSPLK

[3] = biological target: T1, prothrombinase (FXa/FVa/PL); details: ref [9], cited from earlier work
[4] = tested on: platelet and fibrin deposition; details: PS infused without APC; ref [15]; cited from earlier work
[5] = tested on: FXa-induced clotting of PS-depleted plasma (PSdP); test: FXa-1-stage clotting assay without exogenous PL; type: cell-based, human; details: no exogenous PL, base clotting time 98 sec
In short: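 Human PS-depleted plasma mixed with HBS-BSA containing purified human PS (up to 379 nM) with or without neutralizing mAb S4, plus FXa. No exogenous phospholipid added. Incubated 3 min at 37°C, recalcified with CaCl2 (33 mM stock), and clotting time measured on a coagulometer. FXa standard curves without PS (up to 19 pM as 100%) converted clotting times to % FXa activity.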

[6] = tested on: prothrombinase (FXa/FVa); test: Purified component prothrombinase assay with FVa, without PL; type: biochemical, human; details: absence of PL; data not shown
[7] = biological target: Factor Va (Homo sapiens) (UniProt P12259); details: cited from earlier work
[8] = biological target: Factor Xa (Homo sapiens) (UniProt P00742); details: cited from earlier work
Factor Xa (Homo sapiens), sequence (P00742 235-488): as the sequence (P00742 235-488 partner limits assumed, one chain of several) above

[9] = biological target: T2, Factor Va (human, UniProt P12259 29-737; P12259 1574-2224); test: ELISA
T2 sequence (looked up) 1: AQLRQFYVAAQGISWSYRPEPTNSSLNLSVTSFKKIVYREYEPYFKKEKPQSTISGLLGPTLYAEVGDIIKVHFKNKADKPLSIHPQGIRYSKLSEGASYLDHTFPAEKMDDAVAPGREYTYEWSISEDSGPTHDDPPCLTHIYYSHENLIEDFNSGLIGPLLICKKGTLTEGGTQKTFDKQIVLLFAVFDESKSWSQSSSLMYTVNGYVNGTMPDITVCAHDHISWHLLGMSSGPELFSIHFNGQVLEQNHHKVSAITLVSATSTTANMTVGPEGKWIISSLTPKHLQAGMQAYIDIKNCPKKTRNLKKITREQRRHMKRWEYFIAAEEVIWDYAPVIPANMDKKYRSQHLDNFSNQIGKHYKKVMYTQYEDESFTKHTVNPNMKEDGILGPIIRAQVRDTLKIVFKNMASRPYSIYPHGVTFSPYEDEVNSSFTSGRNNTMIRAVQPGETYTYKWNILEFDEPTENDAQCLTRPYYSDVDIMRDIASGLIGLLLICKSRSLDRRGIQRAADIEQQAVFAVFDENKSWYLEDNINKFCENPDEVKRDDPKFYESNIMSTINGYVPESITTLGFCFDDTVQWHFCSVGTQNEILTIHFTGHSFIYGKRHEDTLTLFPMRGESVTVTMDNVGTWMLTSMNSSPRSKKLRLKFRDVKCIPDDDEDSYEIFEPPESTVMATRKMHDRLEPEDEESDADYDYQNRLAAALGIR
T2 sequence (looked up) 2: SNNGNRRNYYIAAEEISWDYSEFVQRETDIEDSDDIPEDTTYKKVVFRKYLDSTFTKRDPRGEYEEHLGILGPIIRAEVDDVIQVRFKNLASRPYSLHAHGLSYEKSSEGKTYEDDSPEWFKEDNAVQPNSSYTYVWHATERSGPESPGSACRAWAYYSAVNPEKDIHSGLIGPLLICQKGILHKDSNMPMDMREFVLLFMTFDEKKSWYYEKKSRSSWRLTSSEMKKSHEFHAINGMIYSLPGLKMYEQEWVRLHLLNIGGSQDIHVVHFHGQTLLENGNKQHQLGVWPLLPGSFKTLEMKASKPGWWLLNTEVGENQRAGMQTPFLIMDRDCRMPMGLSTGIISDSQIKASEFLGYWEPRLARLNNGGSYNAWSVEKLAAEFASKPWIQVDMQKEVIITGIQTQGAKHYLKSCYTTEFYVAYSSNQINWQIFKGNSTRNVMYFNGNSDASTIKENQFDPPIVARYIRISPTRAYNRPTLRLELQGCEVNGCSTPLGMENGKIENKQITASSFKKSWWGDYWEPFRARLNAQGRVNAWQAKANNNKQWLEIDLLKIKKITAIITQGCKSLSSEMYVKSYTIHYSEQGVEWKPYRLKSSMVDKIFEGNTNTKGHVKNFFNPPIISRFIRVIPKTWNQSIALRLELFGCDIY

[10] = Thr37 to Met mutation; ref [28]; cited from earlier work
[11] = tested on: activated protein C (APC); details: Thr37 to Met mutation; ref [28]; cited from earlier work
[12] = biological target: T2, Factor Va; test: ELISA; remark: listed apart in the source
[13] = biological target: T2, Factor Va; test: ELISA; remark: listed apart in the source

## 54–67: peptide representing PS residues 54–67 (TSR) (GLFTAARQSTNAYP; UniProt P07225 95-108, looked up, fragment)
[1]
  Binding of mAb S4 to immobilized peptide: detected

## CC(C)C[C@H](NC(=O)[C@H](CS)NC(=O)[C@@H](NC(=O)[C@H](CC(C)C)NC(=O)[C@H](Cc1ccc(O)cc1)NC(=O)[C@H](CCCCN)NC(=O)[C@@H]1CCCN1C(=O)[C@H](Cc1ccc(O)cc1)NC(=O)[C@H](Cc1ccccc1)NC(=O)[C@H](Cc1ccc(O)cc1)NC(=O)[C@H](CC(=O)O)NC(=O)[C@@H](N)[C@@H](C)O)C(C)C)C(=O)N[C@@H](CCCNC(=N)N)C(=O)N[C@@H](CO)C(=O)O [PSP37, TDYFYPKYLVCLRS] (H-TDYFYPKYLVCLRS-OH)
[2]
  IC50: 11 µM
[2]; 40 μM peptide
  Inhibition of prothrombinase: 90%

## PS: immunoaffinity-purified free plasma protein S retaining Zn^2+
[3]; at 60% inhibition
  Vmax alteration by PS: 2.2 fold
[3]
  Km alteration by PS: 2 fold
[4]
  Inhibition of platelet and fibrin deposition: inhibited platelet and fibrin deposition
[5]
  Maximal prolongation of clotting time by PS: 95 s

## PSP30: 14-mer peptide, PS residues 30–43 (VFENDPETDYFYPK; UniProt P07225 71-84, looked up, fragment)
[2]
  FVa-dependent inhibition of prothrombinase activity: did not inhibit prothrombinase

## PSP48: 14-mer peptide, PS residues 48–61 (LRSFQTGLFTAARQ; UniProt P07225 89-102, looked up, fragment)
[2]
  FVa-dependent inhibition of prothrombinase activity: did not inhibit prothrombinase

## Phospholipase A2
[6]
  Effect of phospholipase A2 on PS inhibition: no effect on PS inhibition
  Effect of phospholipase A2 on prothrombinase activity: no effect on prothrombinase activity
[2]; mixtures that contained PL, data not shown
  Effect of phospholipase A2 on prothrombinase activity: greatly diminished

## Protein S (from UniProt P07225)
[7]
  Kd: 33 nM
[8]
  Kd: 18 nM

B1: Protein S (natural protein, human, UniProt P07225 42-676, looked up)
chain: ANSLLEETKQGNLERECIEELCNKEEAREVFENDPETDYFYPKYLVCLRSFQTGLFTAARQSTNAYPDLRSCVNAIPDQCSPLPCNEDGYMSCKDGKASFTCTCKPGWQGEKCEFDINECKDPSNINGGCSQICDNTPGSYHCSCKNGFVMLSNKKDCKDVDECSLKPSICGTAVCKNIPGDFECECPEGYRYNLKSKSCEDIDECSENMCAQLCVNYPGGYTCYCDGKKGFKLAQDQKSCEVVSVCLPLNLDTKYELLYLAEQFAGVVLYLKFRLPEISRFSAEFDFRTYDSEGVILYAESIDHSAWLLIALRGGKIEVQLKNEHTSKITTGGDVINNGLWNMVSVEELEHSISIKIAKEAVMDINKPGPLFKPENGLLETKVYFAGFPRKVESELIKPINPRLDGCIRSWNLMKQGASGIKEIIQEKQNKHCLVTVEKGSYYPGSGIAQFHIDYNNVSSAEGWHVNVTLNIRPSTGTGVMLALVSGNNTVPFAVSLVDSTSEKSQDILLSVENTVIYRIQALSLCSDQQSHLEFRVNRNNLELSTPLKIETISHEDLQRQLAVLDKAMKAKVATYLGGLPDVPFSATPVNAFYNGCMEVNINGVQLDLDEAISKHNDIRAHSCPSVWKKTKNS
[9]
  binding result: binds

B2: T37M PS: recombinant PS with mutation of Thr37 to Met (protein, UniProt P07225 42-676, looked up, variant T37M)
Vitamin K-dependent protein S: ANSLLEETKQGNLERECIEELCNKEEAREVFENDPEMDYFYPKYLVCLRSFQTGLFTAARQSTNAYPDLRSCVNAIPDQCSPLPCNEDGYMSCKDGKASFTCTCKPGWQGEKCEFDINECKDPSNINGGCSQICDNTPGSYHCSCKNGFVMLSNKKDCKDVDECSLKPSICGTAVCKNIPGDFECECPEGYRYNLKSKSCEDIDECSENMCAQLCVNYPGGYTCYCDGKKGFKLAQDQKSCEVVSVCLPLNLDTKYELLYLAEQFAGVVLYLKFRLPEISRFSAEFDFRTYDSEGVILYAESIDHSAWLLIALRGGKIEVQLKNEHTSKITTGGDVINNGLWNMVSVEELEHSISIKIAKEAVMDINKPGPLFKPENGLLETKVYFAGFPRKVESELIKPINPRLDGCIRSWNLMKQGASGIKEIIQEKQNKHCLVTVEKGSYYPGSGIAQFHIDYNNVSSAEGWHVNVTLNIRPSTGTGVMLALVSGNNTVPFAVSLVDSTSEKSQDILLSVENTVIYRIQALSLCSDQQSHLEFRVNRNNLELSTPLKIETISHEDLQRQLAVLDKAMKAKVATYLGGLPDVPFSATPVNAFYNGCMEVNINGVQLDLDEAISKHNDIRAHSCPSVWKKTKNS
[10]
  Affinity for phospholipids: diminished affinity for phospholipids
[11]
  Decrease in APC cofactor activity: 3.6 fold

B3: Peptide PSP37 (protein S residues 37-50) (peptide)
peptide: TDYFYPKYLVCLRS
[12]
  IC50: 15 µM
[13]
  Kd: 14 nM
